Data published in publication PMC5308454 (MedChemComm, 2016).
Where two headings read alike, the source gives them in different places.

Columns and labels:
[1] = test system: MCF7-luc-GFP-mCherry breast tumor; test: Dynamic bioluminescence imaging; format: in vivo, SCID mice; details: for Reduction in bioluminescence as compared to baseline or saline control: 4 h after injection, p<0.05
[2] = test system: MCF7-luc-GFP-mCherry breast tumor; test: Histological; format: in vivo, SCID mice; details: 120 mg/kg; 48 h post treatment
Method in brief: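 The same MCF7-luc-GFP-mCherry tumour-bearing SCID mice were dosed ip at 120 mg/kg, or with saline. After the 48 h BLI session they were sacrificed and the tumours excised. Tumour cross-sections were stained with H&E, and necrotic (pink) regions were scored against viable (purple) regions relative to the saline control.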

[3] = test system: NCI-H460; details: read-out: GI50 SRB assay NCI-H460; ref [13]; cited from earlier work
[4] = test system: DU-145 (prostate); details: read-out: GI50 SRB assay DU-145; ref [13]; cited from earlier work
[5] = test system: SK-OV-3; details: read-out: GI50 SRB assay SK-OV-3; ref [13]; cited from earlier work
[6] = test system: tubulin; details: read-out: Inhibition of tubulin polymerization IC50; ref [73]; cited from earlier work
[7] = test system: tubulin; test: Inhibition of tubulin polymerization; format: biochemical; details: read-out: Inhibition of tubulin polymerization IC50; ± SD
[8] = test system: NCI-H460; test: SRB cytotoxicity assay, NCI-H460; format: cell-based, human; details: read-out: GI50 SRB assay NCI-H460; average of n ≥ 3 independent determinations
[9] = test system: DU-145 (prostate); test: SRB cytotoxicity assay, DU-145; format: cell-based, human; details: read-out: GI50 SRB assay DU-145; average of n ≥ 3 independent determinations
[10] = test system: SK-OV-3; test: SRB cytotoxicity assay, SK-OV-3; format: cell-based, human; details: read-out: GI50 SRB assay SK-OV-3; average of n ≥ 3 independent determinations

Q: With COc1cc(/C2=C/CCCCc3c2ccc(OC)c3OP(=O)([O-])[O-])cc(OC)c1OC.[Na+].[Na+] [Compound 24] as the compound, how does the “Bioluminescence intensity at 24 and 48 h versus baseline” value ([1]; 120 mg/kg ip single dose, 24 and 48 h, p<0.005) read?
A: remained significantly below baseline values

Q: What about the “Reduction in bioluminescence as compared to baseline or saline control” value ([1]; 120 mg/kg ip single dose) of the same compound?
A: approximately 80%

Q: And the “Vascular shutdown evidenced by bioluminescence imaging” value ([1]; 120 mg/kg, 4 h post administration, effect continued at 24 and 48 h)?
A: significant vascular shutdown

Q: What about the “Tumor necrosis (H&E) as compared with saline control” value [2] of the same compound?
A: much more extensive necrosis

Q: With COc1ccc(/C=C\c2cc(OC)c(OC)c(OC)c2)cc1O [CA4, combretastatin A-4] as the compound, how does the GI50 [3] read?
A: 5 nM

Q: What about the GI50 [4] of the same compound?
A: 6.02 nM

Q: And the GI50 [5]?
A: 5.06 nM

Q: With COc1ccc(/C=C\c2cc(OC)c(OC)c(OC)c2)cc1OP(=O)(O)O [CA4P, Combretastatin A-4P] as the compound, how does the “Reduction in bioluminescence as compared to baseline or saline control” value ([1]; 120 mg/kg ip single dose) read?
A: approximately 80%

Q: What about the “Tumor necrosis (H&E) as compared with saline control” value [2] of the same compound?
A: much more extensive necrosis

Q: What about the IC50 [6] of the same compound?
A: > 20000 nM

Q: Which results are given for COc1ccc2c(c1O)CCCC=C2c1cc(OC)c(OC)c(OC)c1 [KGP18]?
A: IC50 [7]: 1400 nM; GI50 [8]: 0.0418 nM; GI50 [9]: 0.0249 nM; GI50 [10]: 0.0543 nM
